Published values pooled from the literature.
Compare with care: the assays were run in different laboratories.
Cell line: MCF7
Read-out: cell growth or viability

SMILES	method	time	IC50 [µM]
O=C1[O][Pt]2([NH][C@@H]3CCCC[C@H]3[NH]2)[O]C1=O	MTT	96 h	2.6
CO[C@]1([C@@H]2CSC(=O)N2C2CCCC2)C[C@H]2C[C@@H](CC[C@H](C)/C=C\C=C\CC/C(C)=C\C(=O)O2)O1	MTT	72 h	5.3
C[C@@H]1O[C@@H](O[C@H]2C[C@@H](O)[C@]3(CO)[C@H]4[C@H](O)C[C@]5(C)[C@@H](C6=CC(=O)OC6)CC[C@]5(O)[C@@H]4CC[C@]3(O)C2)[C@H](O)[C@H](O)[C@H]1O	resazurin	72 h	0.053
N.N.[Cl][Pt][Cl]	MTT	48 h	14.2
CO[C@]1([C@@H]2CSC(=O)N2C(=O)c2ccccc2)C[C@H]2C[C@@H](CC[C@H](C)/C=C\C=C\CC/C(C)=C\C(=O)O2)O1	MTT	72 h	0.55
CCC1(c2ccc(N)cc2)CCC(=O)NC1=O (centres unmarked)	CCK-8	48 h	> 50
O=C(Oc1ccc(I)cc1)[c-]1cccc1.[Fe+2].c1cc[cH-]c1	MTT	72 h	256
O=c1ccc2cc3ccoc3cc2o1	WST-1	48 h	32.4
COC(C(=O)N1C(=O)SCC1C1(OC)CC2CC(CCC(C)C=CC=CCCC(C)=CC(=O)O2)O1)c1ccccc1 (centres unmarked)	MTT	72 h	15.4
N.N.[Cl][Pt][Cl]	MTT		10
C[C@]12C[C@@H](O)[C@H]3[C@@H](CC[C@]4(O)C[C@@H](O)C[C@@H](O)[C@]34CO)[C@@]1(O)CC[C@@H]2c1cn(Cc2ccccc2)nn1	resazurin	72 h	> 100
COc1c2c(cc3c1OCO3)[C@]13C=C[C@H](OC)C[C@@H]1[N@](C2)C[C@H]3OC(=O)c1ccoc1	WST-1		> 10
O=C(Oc1ccc(-n2cccc2)cc1)[c-]1cccc1.[Fe+2].c1cc[cH-]c1	MTT	72 h	1.4
CC1c2c(c3ccccc3oc2=O)Oc2ncn(N)c(=N)c21 (centres unmarked)	MTT	72 h	> 75
CO[C@]1([C@@H]2CSC(=O)N2Cc2ccccc2)C[C@H]2C[C@@H](CC[C@H](C)/C=C\C=C\CC/C(C)=C\C(=O)O2)O1	MTT	72 h	0.78
COc1c2c(cc3c1OCO3)[C@]13C=C[C@H](OC)C[C@@H]1[N@](C2)C[C@H]3OC(=O)c1ccco1	WST-1		> 10
COC1(C2CSC(=O)N2)CC2CC(CCC(C)C=CC=CCCC(C)=CC(=O)O2)O1 (centres unmarked)	MTT	72 h	10.2
C=C(C)C(=O)O[C@H]1CC2=C[C@@H](C/C(C)=C/[C@H]3OC(=O)C(=C)[C@H]13)OC2=O	MTT	24 h	2.3
O=C(O)CCCc1ccc(N(CCCl)CCCl)cc1	CCK-8	48 h	38.5
C/C1=C/C(=O)O[C@@H]2C[C@@H](CC[C@H](C)/C=C\C=C\CC1)O[C@@](O)([C@@H]1CSC(=O)N1CO)C2	MTT	72 h	0.12
